How the values were obtained:
[1] = test system: MCF-10; assay: antiproliferative assay, normal mammary epithelial cell line MCF-10; format: cell-based; conditions: Homo sapiens, MCF10, read-out: IC50 MCF-10
In short: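 Human cancer and normal mammary epithelial lines were tested in an antiproliferative assay. Shikonin served as the positive control. The highest test concentration was 33.3 μM.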

[2] = test system: MCF-7; assay: antiproliferative assay, MCF-7; format: cell-based; conditions: Homo sapiens, MCF7, read-out: IC50 MCF-7
In short: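 Run as an antiproliferative screen on human cancer lines alongside the normal mammary epithelial line MCF-10, with a positive control included. The highest test concentration was 33.3 μM.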

| SMILES | IC50 [1] [µM] | IC50 [2] [µM] |
| --- | --- | --- |
| O=C1C2=C(C(=O)c3ccccc31)C(O)C1=C(O)CC(c3ccccc3)C1=C2O (stereo not drawn) [Compound 4a] | > 33.3 | > 33.3 |
| COc1cccc2c1C(=O)c1c(O)c3c(c(O)c1C2=O)C[C@@](O)(C(=O)CO)C[C@@H]3O[C@H]1C[C@H](N)[C@H](O)[C@H](C)O1 [Doxorubicin, reference compound] |  | 1.17 |

Reference: PMC5474392 (Bioorganic & medicinal chemistry letters, 2016)
